Drawing on PubChem BioAssay AID504383 (The Scripps Research Institute Molecular Screening Center, 2011), this text covers activation for 69 molecules.

Each structure is given as a SMILES string. In all, about 2,500 compounds went through this assay and about 1,200 (48%) were called active. The set was probably picked from earlier hits. Some of the results follow. A number with no mark means an inactive call.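 The calls were made as follows: active = mean activation above the low control average plus 3 SD, as set in the primary screen (cut at about 12% in these data); inactive = the rest.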

In the assay the target is Troponin I, cardiac muscle (Homo sapiens) + Troponin T, cardiac muscle (Homo sapiens) + Troponin C, slow skeletal and cardiac muscles (Homo sapiens) (UniProt P19429+P45379+P63316). Nature of the assay: calcium sensitizers of cardiac thin filaments – biochemical, IANBD-TnC fluorescence, triplicate, confirmation (AID 504383).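 Also: 0% = DMSO at 0.472 mM calcium and 100% = DMSO at 2.9 mM calcium.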 The conditions noted are these: IANBD-labeled cardiac RTF, Ca2+ sensitivity fluorescence; at 7.2 µM; stronger effect = higher value; scaled from EC20 to saturating calcium; tested at EC20 calcium, 0.472 mM. Put shortly: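 Assay system: labelled regulated thin filament protein complex; schedule: 15 min compound incubation with filaments at 25 °C; benchmarks: low control EC20 calcium, high control EC100 calcium; reagent: Ca2+ 0.472 mM, EC20 level; doses: one dose, 7.2 µM nominal; evaluation: fluorescence gain scaled between EC20 and EC100 calcium controls; signal: filament fluorescence intensity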
With `Cc1ccc(CNC(=O)CCS(=O)(=O)c2cc3c(cc2C)NC(=O)CO3)cc1`, the activation was 3.23%.
Take `COc1ccc(CC(=O)NCc2csc(-c3cccs3)n2)cc1OC`: the activation is 5.67%.
The value for `CN1CCN(/N=C/c2ccc(OCc3ccccc3)cc2)CC1` was 309% (active); that for `CN1CCN(CCOc2ccc(Cc3ccccc3)cc2)CC1` was 9.76%; that for `CCOC(=O)CC(=O)CSc1nc(-c2ccc3c(c2)OCO3)cc(C(F)(F)F)c1C#N` was 13.6% (active).
In the case of `O=c1c2ccccc2cnn1Cc1n[nH]c(=S)n1-c1ccccc1Cl`, the activation was 16.3% (active).
For the molecule `CC1CCCCC1NS(=O)(=O)CCNC(=O)c1ccccc1` (centres undefined), the activation is 1.54%.
On to `COc1cc(NC(=O)CSc2ccccc2)c(C(=O)O)cc1OC`, for which the activation was 23.2% (active).
As for `COc1cccc(CN2CCNC(=O)C2CC(=O)N(C)Cc2cnccn2)c1OC` (centres undefined), the activation was 7.66%.
Consider `C[n+]1ccc(/C=C/c2c[nH]c3ccc(F)cc23)cc1`, for which the activation was 5.69%.
For `COc1ccccc1NS(=O)(=O)c1ccccc1C#N`, the activation is 3.34%.
Consider `COCc1cc(=O)[nH]c2cc(NC(=O)C(C)(C)CCl)c(C)cc12`, for which the activation was 4.59%.
To `COc1ccc(-c2nn(-c3ccccc3)cc2/C=N/NC(N)=S)cc1OC` belongs 29% (active); to `O=C(CN1C(=O)c2ccccc2C1=O)N1CCN=C1c1ccccc1`, 70.2% (active).
For `CCc1ccc(-n2c(O)c(C=NCCN(CC)CC)c(=O)[nH]c2=O)cc1`, the activation is 20.8% (active).
As for `CC(=O)N1CCCc2cc(S(=O)(=O)N3CCCC(C(=O)Nc4cccc(C)c4)C3)ccc21` (centres undefined), the activation was 8.68%.
For the molecule `CCN1CC=C2C(C#N)=C(N)C(C#N)(C#N)C(CCc3ccccc3)C2C1` (centres undefined), the activation was 11.4%.
For `CCCn1c(N2CCN(CC(=O)c3c[nH]c4ccccc34)CC2)nc2c1c(=O)[nH]c(=O)n2C`, the activation is 8.31%.
Take `O=C(NCc1ccccc1)C1(c2cccc(F)c2)CCCC1`: the activation is 6.54%.
To `CCOC(=O)Cc1csc(N(C)C)n1` belongs 10.1%; to `COc1ccc2c(Cl)c(C(=O)N/N=C3\CCCC(=O)C3)sc2c1`, 47.6% (active); to `CC(=O)N1CCN(S(=O)(=O)c2cccc(C(=O)NNC(=O)c3ccc(Br)cc3)c2)CC1`, 7.22%.
Consider `Cn1c(/C(C#N)=C/c2ccc(-c3ccc(S(N)(=O)=O)cc3)o2)nc2ccccc21`, for which the activation was 9.43%.
`CCOC(=O)C1=C(C)NC(=O)/C1=C\N(C)C`: the activation was 3.21%.
To `CCOC(=O)c1c(NC(=O)COC(=O)Cc2ccccc2[N+](=O)[O-])sc(C(=O)N(C)C)c1C` belongs 6.12%; to `COC(=O)CN(c1cc(OC)ccc1OC)S(=O)(=O)c1ccc(OC)c(OC)c1`, 14.6% (active).
To `CCOC(=O)C1(CCc2ccccc2)CCN(C(=O)c2occc2C)CC1` belongs 9.68%.
As for `CCc1cc(=O)n2c([nH]c3ccccc32)c1C#N`, the activation was 3.83%.
The value for `COc1ccc2nc3ccccc3nc2c1NC(=O)c1ccc(Cl)cc1Cl` was 6.58%.
Consider `O=C(N/N=C\c1c(O)ccc2ccccc12)c1cncc(Br)c1`, for which the activation is 20% (active).
`O=C(c1ccccc1)c1ccncc1`: the activation was 5.78%.
To `COC(=O)c1ccc(NC(=O)c2snnc2-c2ccccc2)cc1` belongs 11.7% (active).
As for `O=C(O)c1ccccc1-c1c2cc(I)c(=O)c(I)c-2oc2c(I)c(O)c(I)cc12`, the activation is 5.23%.
Take `O=C(CCc1ccc(S(=O)(=O)N2CCOCC2)cc1)OCC(=O)c1ccccc1`: the activation was 20.7% (active).
`O=C1CCC(=O)N(O)CCCCCNC(=O)CCC(=O)N(O)CCCCNC(=O)CCC(=O)N(O)CCCCCN1`: the activation was 1.89%.
Consider `O=C(NCc1ccccc1)c1ccc(N2CCC3(CC2)CC(c2ccccc2)=NO3)c([N+](=O)[O-])c1`, for which the activation is 5.88%.
Consider `CN(C)c1ccc2nc3c(=O)[nH]c(=O)nc-3n(CC(O)C(O)C(O)CO)c2c1` (centres undefined), for which the activation is 10.2%.
The value for `Cc1cc(C)n(-c2nc3ccccc3nc2Nc2ccc3[nH]c(=O)[nH]c3c2)n1` was 15.9% (active); that for `CCC(=O)Nc1ccc(NC(=S)NC(=O)c2oc3ccccc3c2C)cc1` was 1.23%; that for `O=C1OCC/C1=C\c1ccccc1O` was 3.58%.
With `COc1ccc(N2C(=O)c3cccc4c(N(C)CCO)ccc(c34)C2=O)cc1`, the activation was 4.11%.
The value for `C=CCNc1sc(C(=O)c2ccc(Br)s2)c(N)c1C#N` was 98% (active).
To `CCC(/C=C1\Oc2ccc(OC)cc2N1C)=C\c1sc2ccccc2[n+]1CCCS(=O)(=O)[O-]` belongs 33.2% (active); to `Cc1ccc(S(=O)(=O)/N=C2/NC(=O)/C(=C/c3cc([N+](=O)[O-])ccc3O)S2)cc1`, 4.75%.
Take `Cc1cc(C)n2nc(C(=O)N3CCCC(Nc4ccc(C(C)C)cc4)C3)cc2n1` (centres undefined): the activation is 11.9% (active).
Turning to `Cc1noc(C)c1C(=O)Nc1nc2ccccc2s1`, the activation was 28.4% (active).
Regarding `O=[N+]([O-])c1ccc(N/N=C\c2ccccc2OCc2ccccc2)cc1`, the activation was 19.2% (active).
With `O=C(Nc1ccc2c(c1)OCO2)c1ccc2c(c1)OCO2`, the activation was 16.1% (active).
As for `COc1cccc(S(=O)(=O)Nc2cccc(C(=O)N3CCCCCC3)c2)c1`, the activation was -0.51%.
On to `COc1ccc(-c2onc3ccc(C(C)=O)cc23)cc1`, for which the activation is 18% (active).
For `CCOc1ccc(NC(=S)c2ccncc2)cc1`, the activation is 6.9%.
The value for `O=C(NN1C(=O)c2ccccc2NC1c1ccco1)c1ccccc1` (centres undefined) was 3.92%.
With `CC[n+]1c(/C=C/C=C/N(C(C)=O)c2ccccc2)sc2ccccc21`, the activation is 135% (active).
As to `O=C(c1ccccc1)N1C(=O)C(c2ccccc2)Oc2ccccc21` (centres undefined), the activation is 1.2%.
Turning to `Brc1ccc(-c2noc(-c3ccccn3)n2)o1`, the activation is 5.39%.
Regarding `COc1ccc(/C=C2\Oc3cc(OCC(=O)N4CCC[C@H]4CO)ccc3C2=O)c(OC)c1`, the activation is 13.8% (active).
For the molecule `Cc1cc(C(=O)NNC(=S)NCc2ccccc2)cs1`, the activation was 7.2%.
Take `C/C(=N/NC(=O)Nc1ccccc1)c1ccc(C)cc1`: the activation was 9.45%.
For `Cn1c(CCNC(=O)c2ccco2)nc2ccccc21`, the activation is 919% (active).
As for `Cc1cccc(/C=C2/SC(=O)N(Cc3ccccc3)C2=O)n1`, the activation was 47.1% (active).
With `CC(=O)NCC(O)c1ccc([N+](=O)[O-])cc1` (centres undefined), the activation is 7.74%.
For the molecule `CN(/N=C/c1ccc(N(C)C)cc1)C1=NS(=O)(=O)c2ccccc21`, the activation is 32.9% (active).
Consider `N#Cc1cc(C(=O)c2ccccc2O)cn(-c2nccs2)c1=O`, for which the activation was 45.5% (active).
The value for `CCn1c(CNc2ccc(C(=O)O)cc2)nc2ccccc21` was -2.9%; that for `C[C@@H]1C=C(C(=O)N2CCOCC2)O[C@H](OCc2ccc(CO)cc2)C1` was 6.41%.
The value for `CN(C)c1ccc(/C=C(/C#N)C(=O)Nc2nc3c(s2)CCN(Cc2ccccc2)C3)cc1` was 10.5%; that for `CCCOc1cc(N(CC)CC)ccc1/C=C(/C#N)c1nc2ccc(C)cc2[nH]1` was 30.9% (active); that for `CS(=O)(=O)c1ccc(C(=O)OCC(=O)Nc2cccnc2Cl)cc1[N+](=O)[O-]` was 13.1% (active).
For `CCN1C(=O)c2cccc3c(N)ccc(c23)C1=O`, the activation is 5.33%.
